Experimental data taken from ChEMBL document CHEMBL2375213, “Synthesis and anticancer activity of novel spiro-isoxazoline and spiro-isoxazolidine derivatives of α-santonin” (Eur J Med Chem, 2013).
pIC50: −log10 of the molar value.

Assays:
PC-3 [1] = test: Antiproliferative activity against human PC3 cells after 48 hrs by sulforhodamine B assay; format: functional, cell-based; details: PC-3, 48 h
THP-1 = test: Antiproliferative activity against human THP1 cells after 48 hrs by sulforhodamine B assay; format: functional, cell-based; details: THP-1, 48 h
HEp-2 = test: Antiproliferative activity against human Hep2 cells after 48 hrs by sulforhodamine B assay; format: functional, cell-based; details: HEp-2, 48 h
HCT-116 = test: Antiproliferative activity against human HCT116 cells after 48 hrs by sulforhodamine B assay; format: functional, cell-based; details: HCT-116, 48 h
MCF7 = test: Antiproliferative activity against human MCF7 cells after 48 hrs by sulforhodamine B assay; format: functional, cell-based; details: MCF7, 48 h
A549 = test: Antiproliferative activity against human A549 cells after 48 hrs by sulforhodamine B assay; format: functional, cell-based; details: A549, 48 h
PC-3 [2] = test: Cell cycle arrest in human PC3 cells assessed as accumulation at S phase at 5 uM after 24 hrs by propidium iodide staining-based FACS flow cytometric analysis (reference value: 8.5%); format: functional
How it was run: (§1)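 PC-3 cells (1×10^6/well) exposed 24 h to test agent at 1, 5 or 10 μM. Cells washed twice in ice-cold PBS, fixed in 70% ethanol for 30 min, then treated with RNase A (0.1 mg/mL, 37 °C, 30 min). Propidium iodide staining 30 min on ice in the dark. DNA content read by flow cytometry with 488 nm excitation and doublet discrimination, 10,000 events.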

PC-3 [3] = test: Cell cycle arrest in human PC3 cells assessed as accumulation at M phase at 5 uM after 24 hrs by propidium iodide staining-based FACS flow cytometric analysis (reference value: 3%); format: functional; how it was run: as §1
PC-3 [4] = test: Cell cycle arrest in human PC3 cells assessed as accumulation at G0/G1 phase at 5 uM after 24 hrs by propidium iodide staining-based FACS flow cytometric analysis (reference value: 68.2%); format: functional; how it was run: as §1
PC-3 [5] = test: Cell cycle arrest in human PC3 cells assessed as accumulation at subG1 phase at 5 uM after 24 hrs by propidium iodide staining-based FACS flow cytometric analysis (reference value: 13.1%); format: functional; how it was run: as §1

pIC50 (PC-3 [1])	pIC50 (THP-1)	pIC50 (HCT-116)	pIC50 (MCF7)	pIC50 (A549)	Structure (SMILES)	pIC50 (HEp-2)	Activity (PC-3 [2]) [%]	Activity (PC-3 [3]) [%]	Activity (PC-3 [4]) [%]	Activity (PC-3 [5]) [%]
6.05	5.41	4.00	6.30	4.26	CC1=C2[C@H]3OC(=O)C4(C[C@@H](c5cc(Cl)ccc5Cl)N(c5ccccc5)O4)[C@@H]3CC[C@@]2(C)C=CC1=O (stereo not given in full)	6.22				
4.00	4.00	4.00	7.00	4.24	CC1=C2[C@H]3OC(=O)C4(CC(c5ccc(Br)cc5)=NO4)[C@@H]3CC[C@@]2(C)C=CC1=O (stereo not given in full)	4.00				
					CC[C@@]1(O)C(=O)OCc2c1cc1n(c2=O)Cc2cc3ccccc3nc2-1 [CAMPTOTHECIN]		4.94	4.76	30.17	60.44
4.00	5.10	4.28	7.70	6.70	COc1ccc(C2=NOC3(C2)C(=O)O[C@@H]2C4=C(C)C(=O)C=C[C@]4(C)CC[C@H]23)cc1 (stereo not given in full)	4.00				
6.10	5.57	5.37	6.15	4.00	CC1=C2[C@H]3OC(=O)C4(C[C@@H](c5ccc(F)c(Br)c5)N(c5ccccc5)O4)[C@@H]3CC[C@@]2(C)C=CC1=O (stereo not given in full)	4.00				
		6.30			CO[C@@]12[C@H](COC(N)=O)C3=C(C(=O)C(C)=C(N)C3=O)N1C[C@@H]1N[C@@H]12 [MITOMYCIN]					
5.70	6.22	4.82	6.05	5.51	CC1=C2[C@H]3OC(=O)C4(CC(c5ccc(Br)c(F)c5)=NO4)[C@@H]3CC[C@@]2(C)C=CC1=O (stereo not given in full)	4.48				
6.22	4.00	4.00	4.85	5.85	CC1=C2[C@H]3OC(=O)C4(C[C@H](c5cccc6ccccc56)N(c5ccccc5)O4)[C@@H]3CC[C@@]2(C)C=CC1=O (stereo not given in full)	4.00				
6.52	4.00	4.00	4.85	4.09	CC1=C2[C@H]3OC(=O)C4(C[C@H](c5cccc([N+](=O)[O-])c5)N(c5ccccc5)O4)[C@@H]3CC[C@@]2(C)C=CC1=O (stereo not given in full)	4.00				
4.00	4.00	4.26	4.25	4.00	CC1=C2[C@H]3OC(=O)C4(CC(c5ccc([N+](=O)[O-])cc5)=NO4)[C@@H]3CC[C@@]2(C)C=CC1=O (stereo not given in full)	4.00				
7.00	4.00	4.00	4.00	5.07	COc1ccc([C@H]2CC3(ON2c2ccccc2)C(=O)O[C@@H]2C4=C(C)C(=O)C=C[C@]4(C)CC[C@H]23)cc1Br (stereo not given in full)	4.00				
6.05	4.38	4.32	4.64	5.00	CC1=C2[C@H]3OC(=O)C4(C[C@@H](c5cccc([N+](=O)[O-])c5)N(c5ccccc5)O4)[C@@H]3CC[C@@]2(C)C=CC1=O (stereo not given in full)	4.00				
4.00	4.68	4.30	4.00	4.00	COc1ccc(C2=NOC3(C2)C(=O)O[C@@H]2C4=C(C)C(=O)C=C[C@]4(C)CC[C@H]23)cc1Br (stereo not given in full)	4.00				
4.00	4.00	5.00	4.57	4.00	CC1=C2[C@H]3OC(=O)C4(CC(c5c(Cl)cccc5Cl)=NO4)[C@@H]3CC[C@@]2(C)C=CC1=O (stereo not given in full)	4.82				
5.66	6.40	4.00	6.30	5.09	CC1=C2[C@H]3OC(=O)C4(CC(c5cc(F)cc(F)c5)=NO4)[C@@H]3CC[C@@]2(C)C=CC1=O (stereo not given in full)	4.00				
6.30	7.00	4.00	6.15	4.18	CC1=C2[C@H]3OC(=O)C4(C[C@H](c5ccc([N+](=O)[O-])cc5)N(c5ccccc5)O4)[C@@H]3CC[C@@]2(C)C=CC1=O (stereo not given in full)	4.85				
6.05	5.64	4.00	6.70	4.72	CC1=C2[C@H]3OC(=O)C4(C[C@H](c5ccc(F)c(Br)c5)N(c5ccccc5)O4)[C@@H]3CC[C@@]2(C)C=CC1=O (stereo not given in full)	5.43				
